Measurements as given in ChEMBL document CHEMBL4033651, “Exploration of flexible phenylpropylurea scaffold as novel cardiac myosin activators for the treatment of systolic heart failure” (Eur J Med Chem, 2017).

Key:
[1] = system: Rattus norvegicus; assay: Positive inotropic activity in Sprague-Dawley rat heart assessed as fractional shortening at 4 ug/kg/min for 3 mins by echocardiographic analysis (reference value: 38.60 to 55.81%); format: functional
Summary of the method: (§1)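 Seven-week-old male Sprague-Dawley rats under 1.5 % isoflurane via nosecone. Drug given through a right internal jugular vein central line. Left ventricular fractional shortening and ejection fraction measured by echocardiography with and without sample, expressed as % increase.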

[2] = species on record: Bos taurus; assay: Activation of actin-stimulated bovine cardiac myosin S1 fragment ATPase activity in sarcomere at 10 uM after 10 mins by spectrophotometric analysis
Summary of the method: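 Bovine cardiac S1 myosin with actin thin filament complex at pCa 6.5, in 20 mM Tris HCl pH 7.5, 15 mM KCl, 6 mM MgCl2, 1 mM ATP. Compound at 10 μM, 10 min at room temperature. Stopped with Cytophos reagent; liberated phosphate read at 650 nm. % activity calculated relative to DMSO negative control, blank-corrected.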

[3] = system: Rattus norvegicus; assay: Positive inotropic activity in Sprague-Dawley rat heart assessed as left ventricle fractional shortening at 2 to 16 ug/kg/min for 3 mins by echocardiographic analysis; format: functional; summary of the method: as §1
[4] = system: Rattus norvegicus; assay: Positive inotropic activity in Sprague-Dawley rat heart assessed as ejection fraction at 2 to 16 ug/kg/min for 3 mins by echocardiographic analysis; format: functional; summary of the method: as §1
[5] = species on record: Oryctolagus cuniculus; assay: Activation of actin-stimulated rabbit psoas skeletal muscle myosin S1 fragment ATPase activity at 100 uM after 10 mins by spectrophotometric analysis
Summary of the method: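 Rabbit skeletal S1 myosin with actin thin filament complex at pCa 6.5, in 20 mM Tris HCl pH 7.5, 15 mM KCl, 6 mM MgCl2, 1 mM ATP. Compound at single 100 uM dose, 10 min at room temperature. Cytophos stop; phosphate read at 650 nm. % activity versus blank-corrected DMSO control.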

[6] = system: Rattus norvegicus; assay: Positive inotropic activity in Sprague-Dawley rat heart assessed as heart rate at 4 ug/kg/min for 3 mins by echocardiographic analysis (reference value: 281 to 347 bpm); format: functional
[7] = system: Rattus norvegicus; assay: Positive inotropic activity in Sprague-Dawley rat heart assessed as heart rate at 8 ug/kg/min for 3 mins by echocardiographic analysis (reference value: 281 to 347 bpm); format: functional
[8] = system: Rattus norvegicus; assay: Positive inotropic activity in Sprague-Dawley rat heart assessed as left ventricular internal diameter end systole at 4 ug/kg/min for 3 mins by echocardiographic analysis (reference value: 2.50 to 4.78 mm); format: functional
Summary of the method: (§2)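 Male Sprague-Dawley rats, seven weeks old, anaesthetised with 1.5 % isoflurane given by nosecone. Compound infused through the right internal jugular vein, used as a central venous line. Left ventricular dimensions measured by echocardiography.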

[9] = system: Rattus norvegicus; assay: Positive inotropic activity in Sprague-Dawley rat heart assessed as left ventricular internal diameter end systole at 8 ug/kg/min for 3 mins by echocardiographic analysis (reference value: 2.50 to 4.78 mm); format: functional; summary of the method: as §2
[10] = system: Rattus norvegicus; assay: Positive inotropic activity in Sprague-Dawley rat heart assessed as left ventricular internal diameter end systole at 16 ug/kg/min for 3 mins by echocardiographic analysis (reference value: 2.50 to 4.78 mm); format: functional; summary of the method: as §2
[11] = system: Rattus norvegicus; assay: Positive inotropic activity in Sprague-Dawley rat heart assessed as left ventricular internal diameter end diastole at 4 ug/kg/min for 3 mins by echocardiographic analysis (reference value: 5.66 to 7.80 mm); format: functional; summary of the method: as §2
[12] = system: Rattus norvegicus; assay: Positive inotropic activity in Sprague-Dawley rat heart assessed as left ventricular internal diameter end diastole at 8 ug/kg/min for 3 mins by echocardiographic analysis (reference value: 5.66 to 7.80 mm); format: functional; summary of the method: as §2
[13] = system: Rattus norvegicus; assay: Positive inotropic activity in Sprague-Dawley rat heart assessed as left ventricular internal diameter end diastole at 16 ug/kg/min for 3 mins by echocardiographic analysis (reference value: 5.66 to 7.80 mm); format: functional
[14] = system: Rattus norvegicus; assay: Positive inotropic activity in Sprague-Dawley rat heart assessed as left ventricular posterior wall thickness end systole at 4 ug/kg/min for 3 mins by echocardiographic analysis (reference value: 2.07 to 2.46 mm); format: functional; summary of the method: as §2
[15] = system: Rattus norvegicus; assay: Positive inotropic activity in Sprague-Dawley rat heart assessed as left ventricular posterior wall thickness end systole at 8 ug/kg/min for 3 mins by echocardiographic analysis (reference value: 2.07 to 2.46 mm); format: functional; summary of the method: as §2
[16] = system: Rattus norvegicus; assay: Positive inotropic activity in Sprague-Dawley rat heart assessed as left ventricular posterior wall thickness end systole at 16 ug/kg/min for 3 mins by echocardiographic analysis (reference value: 2.07 to 2.46 mm); format: functional; summary of the method: as §2
[17] = system: Rattus norvegicus; assay: Positive inotropic activity in Sprague-Dawley rat heart assessed as left ventricular posterior wall thickness end diastole at 4 ug/kg/min for 3 mins by echocardiographic analysis (reference value: 0.88 to 1.54 mm); format: functional; summary of the method: as §2
[18] = system: Rattus norvegicus; assay: Positive inotropic activity in Sprague-Dawley rat heart assessed as left ventricular posterior wall thickness end diastole at 8 ug/kg/min for 3 mins by echocardiographic analysis (reference value: 0.88 to 1.54 mm); format: functional; summary of the method: as §2
[19] = system: Rattus norvegicus; assay: Positive inotropic activity in Sprague-Dawley rat heart assessed as left ventricular posterior wall thickness end diastole at 16 ug/kg/min for 3 mins by echocardiographic analysis (reference value: 0.88 to 1.54 mm); format: functional; summary of the method: as §2
[20] = system: Rattus norvegicus; assay: Positive inotropic activity in Sprague-Dawley rat heart assessed as ejection fraction at 4 ug/kg/min for 3 mins by echocardiographic analysis (reference value: 67.16 to 85.81%); format: functional; summary of the method: as §1
[21] = system: Rattus norvegicus; assay: Positive inotropic activity in Sprague-Dawley rat heart assessed as ejection fraction at 8 ug/kg/min for 3 mins by echocardiographic analysis (reference value: 67.16 to 85.81%); format: functional; summary of the method: as §1
[22] = system: Rattus norvegicus; assay: Positive inotropic activity in Sprague-Dawley rat heart assessed as fractional shortening at 8 ug/kg/min for 3 mins by echocardiographic analysis (reference value: 38.60 to 55.81%); format: functional; summary of the method: as §1
[23] = system: Rattus norvegicus; assay: Positive inotropic activity in Sprague-Dawley rat heart assessed as fractional shortening at 16 ug/kg/min for 3 mins by echocardiographic analysis (reference value: 38.60 to 55.81%); format: functional; summary of the method: as §1
[24] = system: Rattus norvegicus; assay: Effect on hemodynamic parameters in Sprague-Dawley rat heart assessed as end-systolic pressure at 8 ug/kg/min (reference value: 87.48 to 97.85 mmHg); format: functional
[25] = system: Rattus norvegicus; assay: Effect on hemodynamic parameters in Sprague-Dawley rat heart assessed as dPdT max at 8 ug/kg/min (reference value: 4162 to 5214 mmHg/s); format: functional
[26] = system: Rattus norvegicus; assay: Effect on hemodynamic parameters in Sprague-Dawley rat heart assessed as dPdT max at 16 ug/kg/min (reference value: 4162 to 5214 mmHg/s); format: functional
[27] = system: Rattus norvegicus; assay: Effect on hemodynamic parameters in Sprague-Dawley rat heart assessed as dPdT min at 8 ug/kg/min (reference value: -5462 to -4611 mmHg/s); format: functional
[28] = system: Rattus norvegicus; assay: Effect on hemodynamic parameters in Sprague-Dawley rat heart assessed as dPdT min at 16 ug/kg/min (reference value: -5462 to -4611 mmHg/s); format: functional
[29] = system: Rattus norvegicus; assay: Effect on hemodynamic parameters in Sprague-Dawley rat heart assessed as heart rate at 8 ug/kg/min (reference value: 260 to 322 bpm); format: functional
[30] = system: Rattus norvegicus; assay: Effect on hemodynamic parameters in Sprague-Dawley rat heart assessed as heart rate at 16 ug/kg/min (reference value: 274 to 322 bpm); format: functional

SMILES | Activity [1] | Activity [2] | Activity [3] | Activity [4] | Activity [5] | Activity [6] | Activity [7] | Activity [8] | Activity [9] | Activity [10] | Activity [11] | Activity [12] | Activity [13] | Activity [14] | Activity [15] | Activity [16] | Activity [17] | Activity [18] | Activity [19] | Activity [20] | also measured
O=C(NCCCc1ccccc1)NCc1ccccc1 | 45.67% | 53.3% | 30.04% | 18.27% | 1.4% | 395 bpm | 412 bpm | 3.03 mm | 1.58 mm | 1.58 mm | 5.57 mm | 5.97 mm | 5.57 mm | 2.24 mm | 2.68 mm | 3.03 mm | 1.62 mm | 1.49 mm | 1.71 mm | 76.44% | Activity [21]: 96.1%; Activity [22]: 73.53%; Activity [23]: 71.65%; Activity [24]: 96.04 mmHg; Activity [25]: 4644 mmHg/s; Activity [26]: 4740 mmHg/s; Activity [27]: -5583 mmHg/s; Activity [28]: -5405 mmHg/s; Activity [29]: 271 bpm; Activity [30]: 272 bpm
COC(=O)N1CCN(Cc2cccc(NC(=O)Nc3ccc(C)nc3)c2F)CC1 [OMECAMTIV MECARBIL] | 58.9% | 58% | 20.32% | 13.35% | 2.8% | 368 bpm | 370 bpm | 2.63 mm | 2.33 mm | 2.55 mm | 6.41 mm | 5.97 mm | 6.5 mm | 2.81 mm | 2.68 mm | 2.77 mm | 1.36 mm | 1.23 mm | 1.36 mm | 87.85% | Activity [21]: 89.52%; Activity [22]: 61.03%; Activity [23]: 60.81%; Activity [24]: 104.3 mmHg; Activity [25]: 6143 mmHg/s; Activity [26]: 6867 mmHg/s; Activity [27]: -5547 mmHg/s; Activity [28]: -6342 mmHg/s; Activity [29]: 292 bpm; Activity [30]: 297 bpm
